Hits are enriched below; roughly 3.1% of the tested compounds scored in any of these assays.
miR-122 sensor: miR-122 Renilla sensor signal increase in Huh7, primary screen, miR-122 inhibitor project, cell-based, single point, plate reader | 0.3% of 340,000 active | activation (reporter increase), % at 12.5 µM | AID 602342, 2012 | Huh7 miR-122 Renilla luciferase sensor, 48 h; neutral wells = 0, positive control = 100;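 active means mean replicate activation score at least 90 and every replicate individually at or above 90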;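 further: higher luciferase means less miR-122 activity so hits act as miR-122 inhibitors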
Ecoli rRNA inh: reduced GFP signal of wild-type E. coli, primary screen, bacterial rRNA inhibitor project, GFP/RFP fluorescence, OD600, single point. E. coli WT GFP vs humanized-ribosome RFP mutants, 24 h; stronger effect = lower value; DMSO median 0, no signal -100. GFP signal change (wild-type ribosome), % (no concentration beside the values). 1.6% of 350,000 active. AID 720706, 2013;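 active means significant combined selectivity score with lowered wild-type GFP, culture density cut under 30%, mutant RFP and density less affected; inactive means any of these conditions unmet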
CFTR F508del cor: F508del CFTR correction, initial screen, CFBE line, single point; CFBE cells, YFP halide quenching; stimulated with forskolin plus potentiator P3; % fluorescence drop versus neutral controls; AID 720511, 2013; activity (quench increase), % at 7.58 µM; 0.36% of 350,000 active;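 active means mean added fluorescence quench of at least 8% versus neutral control, with both replicates also reaching 8%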;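 further: cells transiently co-express mutant CFTR-F508del with the halide-sensitive YFP; corrector assay measuring rescue of mutant channel to the surface after 24 h compound exposure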
HIV Env fusion: inhibitors of HIV-1 Env-driven cell-cell fusion, primary screen, HeLa-JRFL effector, CEM21 target cells, luciferase. inhibition, % at 12.3 µM. 1.1% of 360,000 active. AID 651610, 2012;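 active means mean replicate inhibition score of at least 50 and every replicate individually at or above 50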
Cneo AK release: Cryptococcus neoformans cell lysis inducers, primary screen, AK release luminescence, single concentration; lysis activity, % at 15 µM; C. neoformans lysis, adenylate kinase release luminescence, 4 h; normalised: neutral wells 0, clomiphene wells 100; 0.2% of 360,000 active;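 active means mean lysis activity across replicates of at least 80%, whatever share of replicates individually reach that level; inactive means mean lysis activity below 80%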
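Test system: log-phase Cryptococcus neoformans yeast cells. Input: 5 × 10^6 yeast cells/mL. Medium: fresh YPD growth medium. Doses: single dose. Incubation: static 4 h at 37 °C with compound, 1 h detection. Measured by: luminescent adenylate kinase detection reagent. Read-out: signal increase indicating cell lysis. Benchmarks: Clomiphene.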
GSIS activator: GLuc luminescence reporter in INS-1E cells, primary screen for activators of glucose-dependent secretion of insulin | 0.61% of 370,000 active | activation, % at 16.6 µM | INS-1E GLuc reporter insulin secretion, 2-3 h;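 active means lowest replicate activation of at least 40%, so every replicate reaches that level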
A number is an active result; i = inactive; nt = no result shown; [ ] = dose if it differs, or a comment.

SMILES	miR-122 sensor	Ecoli rRNA inh	CFTR F508del cor	HIV Env fusion	Cneo AK release	GSIS activator
COc1ccc2nc(CCN(C)C(=O)C3CCC(=O)N(Cc4cccc(F)c4)C3)[nH]c2c1 (centres undefined)	i	i	i	i	i	61.5
COC(=O)C1=C(C)N(Cc2ccccc2)C(=S)N[C@H]1c1cccc(F)c1	nt	i	i	i	180	i
CCCc1cc(=O)[nH]c2nnc(SCC(=O)N3CC(C)OC(C)C3)n12 (centres undefined)	i	i	i	nt	nt	55
COc1ccc(NC(=O)C(=O)NCC2CCCN2S(=O)(=O)c2cccs2)cc1 (centres undefined)	i	i	16.6	83.3	i	i
Clc1cccc(CN2CCCCCC2)c1	i	i	i	i	i	i
CC(C)NC(=O)Nc1ccc2c(c1)CC(=O)N([C@H](C)CO)C[C@@H](C)[C@@H](CN(C)Cc1ccc(C(F)(F)F)cc1)O2	i	i	i	nt	i	i
CC(C)(C)[C@@H]1C=C(C(=O)Nc2ccccc2)O[C@H](OCc2ccc(CO)cc2)C1	i	i	i	96.6	i	i
CC(C)C(NS(=O)(=O)c1ccc2c(c1)C(C)(C)C(=O)N2C)C(=O)NCc1ccccc1Cl (centres undefined)	i	i	i	62	i	nt
C[C@@H]1CC=CC[C@@H](c2ccc3c(c2)OCO3)NC(=O)[C@H](C)N(C)C(=O)c2ccccc2O1 (mixture of isomers)	nt	i	nt	nt	nt	i
COCCNC(=O)CSc1nc2ccccc2c(=O)n1CC1CCCO1 (centres undefined)	286	nt	nt	i	i	nt
C[C@@H]1CCCCO[C@@H](CN(C)CC2CCCCC2)[C@@H](C)CN([C@H](C)CO)C(=O)c2cc(NC(=O)CCC(F)(F)F)ccc2O1	104[16.7 µM]	i	i	i	i	i
O=C(Nc1ccc(S(=O)(=O)N2CCOCC2)cc1)c1ccc(=O)[nH]c1	nt	i	i	i	nt	42.8
COc1cccc(-c2cn(CC[C@H]3CC[C@@H](NC(=O)CC4CC4)[C@@H](CO)O3)nn2)c1	nt	i	i	i	i	i
COc1cccc(F)c1C(C[N+](=O)[O-])c1c(N)n(C)c(=O)n(C)c1=O (centres undefined)	i	-24	i	i	i	nt
COc1ccc(C2c3ccsc3CCN2C(=O)C(C)(C)C)cc1 (centres undefined)	nt	-46.6	nt	i	nt	i
Cc1ccccc1Nc1ccc2nonc2c1[N+](=O)[O-]	nt	i	i	i	i	i
CC(C)(C)NC(=O)CC(CC(=O)O)c1ccccc1 (centres undefined)	nt	i	i	i	i	i
CCCn1c(C2CCCN2c2nc(-c3cccc(Br)c3)cs2)nc2cc(Cl)c(Cl)cc21 (centres undefined)	i	i	i	nt	i	nt
CCOC(=O)C1(Cc2ccccc2Cl)CCN(Cc2csc(C(C)=O)c2)CC1	i	-23	i	i	i	nt
O=C(O)c1cc(C2CC2)nn1-c1ccccc1	i	i	nt	i	i	i
CCCCCCSc1cc(-c2nc3cnccn3c2NCCCC)ccc1OC	i	i	nt	nt	i	108
C[C@@H]1COCc2cn(nn2)CC[C@H](Cc2ccccc2)C(=O)N1	nt	i	nt	nt	nt	i
COc1ccc(C(=O)/C=C2/c3ccccc3CC(C)(C)N2C)cc1OC	i	i	nt	i	i	41
CCCN(CCC)C(=O)c1cc(-c2ccc3c(c2)OCO3)nc2ccccc12	i	nt	nt	nt	i	nt
O=C(N[C@H]1CC[C@H](CCNS(=O)(=O)c2ccccc2)O[C@H]1CO)c1cccc(F)c1	nt	i	i	i	i	i
SMILES	miR-122 sensor	Ecoli rRNA inh	CFTR F508del cor	HIV Env fusion	Cneo AK release	GSIS activator
COc1ccc(Nc2nc3cc(-c4sccc4C)sc3c(=O)n2C)cc1OC	i	i	9.6	i	i	i
CCN1C(=O)[C@H]2[C@@H](c3ccc(C)cc3)N3C(=O)N(c4ccc(C(F)(F)F)cc4)C(=O)[C@@]3(CC(C)C)[C@H]2C1=O	i	i	i	114.9	i	i
Cc1cc(C(=O)OCC(=O)NCc2ccccc2)c2ccccc2n1	i	i	i	i	i	67.0
CCCCCCn1c(N(CC)CC)nc2c1c(=O)[nH]c(=O)n2C	nt	nt	nt	nt	i	61.9
Cc1ccc(S(=O)(=O)N2CCOCC2)cc1NC(=O)COC(=O)c1ccc(Cl)nc1	i	i	10	nt	i	i
COCC(=O)Nc1ccc2c(c1)OC[C@@H](C)N(Cc1cc(-c3ccccc3)on1)C[C@@H](C)[C@H](OC)CN(C)C2=O	nt	i	i	nt	i	i
COc1ccccc1CCn1cnc(-c2ccccc2)c1CC(C)C	nt	i	i	i	nt	nt
CC(C)NC(=O)Nc1ccc2c(c1)C(=O)N(C)[C@@H]1CC[C@H](CC(=O)NC3CCCCC3)O[C@H]1CO2	i	i	i	i	i	i
CCCNC(=O)Nc1ccc2c(c1)C(=O)N(C)C[C@@H](OC)[C@@H](C)CN(C(C)=O)[C@@H](C)CO2	i	i	i	i	i	i
O=C(N/N=C/c1ccncc1)C1CC1(c1ccccc1)c1ccccc1 (centres undefined)	nt	-22	i	i	nt	i
CCOC(=O)c1cn(-c2ccccc2)nc1-c1cccnc1	i	nt	nt	i	i	nt
CCOc1ccc(NC(=O)C(CC)n2nc(C)c3c(C)n(-c4ccccc4)nc3c2=O)cc1 (centres undefined)	i	-23	i	i	i	i
Cn1c(N2CCN(C(=O)Nc3ccc(F)cc3)CC2)nc2ccccc21	i	nt	nt	i	i	nt
CCCC(=O)Nc1ccc2c(c1)C(=O)N(C)C[C@@H](OC)[C@H](C)CN(C(=O)CN(C)C)[C@H](C)CO2	i	i	i	nt	i	i
O=C1NC[C@H](CCCCN2C[C@H](Cc3ccccc3)N(CCc3ccc(O)cc3)C(=O)C2=O)N(CCc2ccccc2)C1=O	nt	-18.5	i	i	nt	i
C[C@H]1CN([C@@H](C)CO)C(=O)Cc2cc(NS(=O)(=O)c3cn(C)cn3)ccc2O[C@@H]1CN(C)C(=O)Nc1ccccc1	i	i	i	i	i	i
O=C(C[C@H]1C[C@@H]2c3cc(NC(=O)C4CCOCC4)ccc3O[C@@H]2[C@H](CO)O1)NCc1ccncc1	i	i	i	i	i	i
CCN1[C@@H]2Cn3c(ccc(-c4ccncc4)c3=O)[C@H]1[C@@H](C(=O)NCc1ccccc1)[C@@H]2CO	i	i	i	nt	i	i
C[C@@H]1CN([C@@H](C)CO)S(=O)(=O)c2ccc(C#C[C@@H](C)O)cc2O[C@@H]1CN(C)C(=O)C1CCCCC1	i	i	i	i	105	i
COC(=O)c1cccc(Nc2c3c(nc4ccccc24)CCC3)c1	i	i	i	i	i	i
CC1CCC(NC(=O)COc2ccccc2C(N)=O)CC1 (centres undefined)	i	nt	nt	nt	i	nt

Screening data from PubChem BioAssay.
